# Assay results of several laboratories.
# Each line is one published result; the experiments were not run side by side.
# pH: 7.4
SMILES,assay,system,conditions,logD
CC(C)N=c1cc2n(-c3ccc(Cl)cc3)c3ccccc3nc-2cc1Nc1ccc(Cl)cc1,shake flask,aqueous buffer,,5.76
C[C@@H]1COCCN1c1cccc(-c2ccc3ncnc(Nc4ncco4)c3c2)c1,shake flask,aqueous buffer,,4.2
CCN(CC)c1ccc(C=NNC(=O)c2ccccn2)c(O)c1,shake flask,aqueous buffer,24 h,3.48
Cn1cc2c(C(=O)O)ccc(NS(=O)(=O)c3ccc(Cl)c(Cl)c3)c2n1,shake flask,aqueous buffer,,0.5
c1cc(-c2ccc3ncnc(Nc4ncco4)c3c2)cc(N2CC3(COC3)C2)c1,shake flask,aqueous buffer,,> 4
COCC(=O)N1CCC[C@H](C(=O)NCc2nc(-c3ccc(C#N)cc3)cs2)C1,shake flask,aqueous buffer,,1.5
COc1cnc(Nc2cnnc3ccc(-c4ccc(N5CCN(C)CC5)cc4)cc23)nc1,shake flask,aqueous buffer,,3.2
C[C@H](O)c1cnc(NS(=O)(=O)c2ccc(Cl)c(Cl)c2)nc1,shake flask,aqueous buffer,,0.5
NCCOCC(=O)N1CCC[C@H](C(=O)NCc2nc(-c3ccc(C(F)(F)F)cc3)cs2)C1,shake flask,aqueous buffer,,0.47
C=C1C[C@@]23CC[C@H]4[C@@](C)(CCC[C@@]4(C)C(=O)O[C@@H]4O[C@H](CO)[C@@H](O)[C@H](O)[C@H]4O)[C@@H]2CC[C@]1(O[C@@H]1O[C@H](CO)[C@@H](O)[C@H](O)[C@H]1O)C3,shake flask,aqueous buffer,,-1.45
Clc1ccc(Nc2ncnc3ccc(-c4cccc(N5CCOCC5)c4)cc23)cc1,shake flask,aqueous buffer,,> 4.6
O=C(O)c1ccc(NS(=O)(=O)c2ccc(Cl)c(Cl)c2)c2ncccc12,shake flask,aqueous buffer,,0.9
c1cc(-c2ccc3ncnc(Nc4ncco4)c3c2)nc(N2CCOCC2)n1,shake flask,aqueous buffer,,3.4
C=CC(=O)N1CC2(CCN(c3nc4c(c(-c5c(C)ccc6[nH]ncc56)c3C#N)COC(C)(C)C4)C2)C1,,,,2.8
N#Cc1ccc(-c2csc(CNC(=O)[C@H]3CCCN(C(=O)CCN)C3)n2)cc1,shake flask,aqueous buffer,,-0.69
CNS(=O)(=O)c1ccc(Nc2ncc(C(F)(F)F)c(N3CCC(C)(O)CC3)n2)c(C)c1,shake flask,aqueous buffer,1 h,3.8
CN1CCN(c2cccc(-c3ccc4ncnc(Nc5ccc([N+](=O)[O-])c(C(F)(F)F)c5)c4c3)c2)CC1,shake flask,aqueous buffer,,> 3.9
C=CC(=O)N1CC2(CCN(c3nc4c(c(-c5cc(O)cc6ccccc56)c3C)COC(C)(C)C4)C2)C1,,,,4.3
Cn1cc2c(C(=O)O)ccc(NS(=O)(=O)c3ccc(OCC4CCC4)c(Cl)c3)c2n1,shake flask,aqueous buffer,,2
C[C@H]1CN(c2cccc(-c3ccc4ncnc(Nc5ncco5)c4c3)c2)CCO1,shake flask,aqueous buffer,,> 4.3
CNS(=O)(=O)c1ccc(Nc2ncc3cc(Cl)c(=O)n(C4CCCC4)c3n2)c(C)c1,shake flask,aqueous buffer,1 h,3.8
Cc1ccc(Nc2cnnc3ccc(-c4ccc(N5CCCN(C)CC5)cc4)cc23)cn1,shake flask,aqueous buffer,,3.3
N[C@@H](COCC(=O)N1CCC[C@H](C(=O)NCc2nc(-c3ccc(C(F)(F)F)cc3)cs2)C1)c1ccccc1,shake flask,aqueous buffer,,3
CN1CCN(c2cccc(-c3ccc4ncnc(Nc5ccc(Cl)c(C(F)(F)F)c5)c4c3)c2)CC1,shake flask,aqueous buffer,,> 4.3
CNS(=O)(=O)c1ccc(Nc2ncc(C(F)(F)F)c([C@H]3CC[C@@](C)(O)CC3)n2)c(C)c1,shake flask,aqueous buffer,1 h,4
C=CC(=O)N1CC2(CCN(c3nc4c(c(-c5c(C)ccc6[nH]ncc56)c3C#N)CCC(C)(C)C4)C2)C1,,,,4.3
C[C@H]1[C@@H](C(=O)NCc2nc(-c3ccc(C#N)cc3)cs2)CCCN1C(=O)[C@H]1CCC(=O)O1,shake flask,aqueous buffer,,1.4
CN(c1ncco1)c1ncnc2ccc(-c3cccc(N4CCOCC4)c3)cc12,shake flask,aqueous buffer,,2.1
N=C(CC(O)c1cc2c(F)cc(F)cc2c2cc(C(F)(F)F)ccc12)Nc1ccc(F)c(F)c1 (centres unmarked),,,,4.96
